Laboratory results published in ChEMBL document CHEMBL4406880, “Design, synthesis, and bioactivity of dihydropyrimidine derivatives as kinesin spindle protein inhibitors” (Bioorg Med Chem, 2019).

Assays:
Format in all cases: functional
LOX IMVI = experiment: Growth inhibition of human LOXIMVI cells assessed as cell viability at 100 uM incubated for 48 hrs by sulforhodamine B assay; conditions: read-out: Activity
786-0 = experiment: Growth inhibition of human 786-0 cells assessed as cell viability at 1 uM incubated for 48 hrs by sulforhodamine B assay; conditions: 786-0, 48 h, read-out: Activity
How it was run: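 NCI-60 five-dose mode: five tenfold dilutions (0.01, 0.1, 1, 10, 100 µM) are applied for 48 h to cells in RPMI 1640 with 5% FBS at 37 °C. Endpoint is TCA fixation with sulforhodamine B read at 515 nm. % growth comes from the 0 h and control absorbances. GI50 is the concentration giving a 50% reduction in net cell growth.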

SK-MEL-28 = experiment: Growth inhibition of human SK-MEL-28 cells assessed as cell viability at 0.1 uM incubated for 48 hrs by sulforhodamine B assay; conditions: SK-MEL-28, 48 h, read-out: Activity
NCI-H226 [1] = experiment: Growth inhibition of human NCI-H226 cells assessed as cell viability at 0.001 uM incubated for 48 hrs by sulforhodamine B assay relative to control; conditions: NCI-H226, 48 h, read-out: Activity
UACC-62 = experiment: Growth inhibition of human UACC62 cells assessed as cell viability at 0.001 uM incubated for 48 hrs by sulforhodamine B assay relative to control; conditions: UACC-62, 48 h, read-out: Activity
SK-OV-3 = experiment: Growth inhibition of human SKOV3 cells assessed as cell viability at 0.001 uM incubated for 48 hrs by sulforhodamine B assay relative to control; conditions: SK-OV-3, 48 h, read-out: Activity
HT-29 = experiment: Growth inhibition of human HT-29 cells assessed as cell viability at 100 uM incubated for 48 hrs by sulforhodamine B assay; conditions: HT-29, 48 h, read-out: Activity
NCI-H23 = experiment: Growth inhibition of human NCI-H23 cells assessed as cell viability at 0.001 uM incubated for 48 hrs by sulforhodamine B assay relative to control; conditions: NCI-H23, 48 h, read-out: Activity
HOP-92 [2] = experiment: Growth inhibition of human HOP92 cells incubated for 48 hrs by sulforhodamine B assay; conditions: HOP-92, 48 h
How it was run: (§1)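 NCI-60 five-dose assay, SRB end-point, same culture conditions. Compound is tested at tenfold dilutions of 0.01, 0.1, 1, 10 and 100 µM for 48 h at 37 °C, with DMSO/PBS vehicle controls. Percentage growth at each concentration is taken against untreated cells and a time-zero plate. GI50 is 50% net growth decrease, TGI is total growth inhibition, and LC50 is 50% loss of initial cells.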

OVCAR-8 = experiment: Growth inhibition of human OVCAR8 cells assessed as cell viability at 0.1 uM incubated for 48 hrs by sulforhodamine B assay; conditions: OVCAR-8, 48 h, read-out: Activity
HOP-92 [3] = experiment: Growth inhibition of human HOP92 cells assessed as cell viability at 0.1 uM incubated for 48 hrs by sulforhodamine B assay; conditions: HOP-92, 48 h, read-out: Activity
EKVX = experiment: Growth inhibition of human EKVX cells assessed as cell viability at 0.1 uM incubated for 48 hrs by sulforhodamine B assay; conditions: read-out: Activity
BT-549 = experiment: Growth inhibition of human BT549 cells assessed as cell viability at 100 uM incubated for 48 hrs by sulforhodamine B assay; conditions: BT-549, 48 h, read-out: Activity
SR = experiment: Growth inhibition of human SR cells assessed as cell viability at 1 uM incubated for 48 hrs by sulforhodamine B assay; conditions: read-out: Activity
SF-268 = experiment: Growth inhibition of human SF268 cells assessed as cell viability at 100 uM incubated for 48 hrs by sulforhodamine B assay; conditions: SF-268, 48 h, read-out: Activity
SK-MEL-2 [4] = experiment: Growth inhibition of human SK-MEL-2 cells assessed as cell viability at 0.1 uM incubated for 48 hrs by sulforhodamine B assay; conditions: SK-MEL-2, 48 h, read-out: Activity
MDA-MB-435 = experiment: Growth inhibition of human MDA-MB-435 cells incubated for 48 hrs by sulforhodamine B assay; conditions: MDA-MB-435, 48 h
How it was run: (§2)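 NCI-60 five-dose SRB assay in RPMI 1640 with 5% FBS, 37 °C, 5% CO2. Compound given at five tenfold dilutions, 0.01–100 µM, for 48 h. Adherent cells fixed with TCA, suspension cells with 16% final TCA. Bound SRB read at 515 nm and growth calculated against time-zero and untreated controls. GI50 taken from dose–response curves as the concentration giving a 50% decrease in net cell growth.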

RPMI-8226 = experiment: Growth inhibition of human RPMI8226 cells incubated for 48 hrs by sulforhodamine B assay; conditions: RPMI-8226, 48 h; how it was run: as §1
NCI-H226 [5] = experiment: Growth inhibition of human NCI-H226 cells incubated for 48 hrs by sulforhodamine B assay; conditions: NCI-H226, 48 h; how it was run: as §2
Hs-578T = experiment: Growth inhibition of human Hs 578T cells assessed as cell viability at 100 uM incubated for 48 hrs by sulforhodamine B assay; conditions: read-out: Activity
OVCAR-3 = experiment: Growth inhibition of human OVCAR3 cells assessed as cell viability at 0.1 uM incubated for 48 hrs by sulforhodamine B assay; conditions: OVCAR-3, 48 h, read-out: Activity
SK-MEL-2 [6] = experiment: Growth inhibition of human SK-MEL-2 cells assessed as cell viability at 1 uM incubated for 48 hrs by sulforhodamine B assay; conditions: SK-MEL-2, 48 h, read-out: Activity
PC-3 = experiment: Growth inhibition of human PC3 cells assessed as cell viability at 100 uM incubated for 48 hrs by sulforhodamine B assay; conditions: PC-3, 48 h, read-out: Activity
MDA-MB-231 = experiment: Growth inhibition of human MDA-MB-231 cells assessed as cell viability at 1 uM incubated for 48 hrs by sulforhodamine B assay; conditions: MDA-MB-231, 48 h, read-out: Activity
SK-MEL-5 = experiment: Growth inhibition of human SK-MEL-5 cells assessed as cell viability at 0.001 uM incubated for 48 hrs by sulforhodamine B assay relative to control; conditions: SK-MEL-5, 48 h, read-out: Activity
HCC 2998 = experiment: Growth inhibition of human HCC2998 cells assessed as cell viability at 0.001 uM incubated for 48 hrs by sulforhodamine B assay relative to control; conditions: HCC 2998, 48 h, read-out: Activity

Work on `CC1=C(C(=O)OCc2ccccc2)C(c2ccc3c(c2)OCO3)n2c(nc3ccccc32)N1` (racemic) yielded a viability at 100 µM (LOX IMVI) of 32%, a viability at 1 µM (786-0) of 27% and a viability at 0.1 µM (SK-MEL-28) of 93%. It also gave a viability at 0.001 µM (NCI-H226 [1]) of 93%, a viability at 0.001 µM (UACC-62) of 90% and a viability at 0.001 µM (SK-OV-3) of 99%. It also gave a viability at 100 µM (HT-29) of 5%, a viability at 0.001 µM (NCI-H23) of 93% and an LC50 (concentration killing 50% of initial cells) (HOP-92 [2]; read-out: LC50) of over 100 µM. It also gave a TGI (HOP-92 [2]; read-out: TGI) of over 100 µM, an LC50 (concentration killing 50% of initial cells) (HOP-92 [2]; read-out: pLC50 (converted)) of over 100 µM and a TGI (HOP-92 [2]; read-out: pTGI) of over 100 µM. For the same molecule, the viability at 0.1 µM (OVCAR-8) was 97%, the viability at 0.1 µM (HOP-92 [3]) was 70% and the viability at 0.1 µM (EKVX) was 95%. For the same molecule, the viability at 100 µM (BT-549) was 35%, the viability at 1 µM (SR) was 52% and the viability at 100 µM (SF-268) was 9%. The viability at 0.1 µM (SK-MEL-2 [4]) was 101%, the GI50 (MDA-MB-435; read-out: GI50) was 80 nM and the LC50 (MDA-MB-435; read-out: LC50) was over 100 µM. It also gave a TGI (MDA-MB-435; read-out: TGI) of 350 nM, a GI50 (MDA-MB-435; read-out: pGI50 (converted)) of 85.1 nM and an LC50 (MDA-MB-435; read-out: pLC50 (converted)) of over 100 µM. It also gave a TGI (MDA-MB-435; read-out: pTGI (converted)) of 347 nM, a CC50 (RPMI-8226; read-out: LC50 (the source's name)) of over 100 µM and a TGI (RPMI-8226; read-out: TGI) of over 100 µM. It also gave a CC50 (RPMI-8226; read-out: pLC50 (the source's name) (converted)) of over 100 µM, a TGI (RPMI-8226; read-out: pTGI) of over 100 µM and a GI50 (NCI-H226 [5]; read-out: GI50) of over 100 µM. It also gave an LC50 (concentration killing 50% of starting cells) (NCI-H226 [5]; read-out: LC50) of over 100 µM, a TGI (NCI-H226 [5]; read-out: TGI) of over 100 µM and a GI50 (NCI-H226 [5]; read-out: pGI50 (converted)) of over 100 µM. The LC50 (concentration killing 50% of starting cells) (NCI-H226 [5]; read-out: pLC50 (converted)) was over 100 µM, the TGI (NCI-H226 [5]; read-out: pTGI) was over 100 µM and the viability at 100 µM (Hs-578T) was -24%. For the same molecule, the viability at 0.1 µM (OVCAR-3) was 85%, the viability at 1 µM (SK-MEL-2 [6]) was 52% and the viability at 100 µM (PC-3) was 45%. It also gave a viability at 1 µM (MDA-MB-231) of 56%, a viability at 0.001 µM (SK-MEL-5) of 98% and a viability at 0.001 µM (HCC 2998) of 92%.
